{
  "source": "ChEMBL document CHEMBL1131058",
  "about": "“Studies on quinazolines and 1,2,4-benzothiadiazine 1,1-dioxides. 8.1, 2 synthesis and pharmacological evaluation of tricyclic fused quinazolines and 1,2,4-benzothiadiazine 1,1-dioxides as potential alpha1-adrenoceptor antagonists” (J Med Chem, 1998)",
  "key": {"[1]": {"biological_target": "T1, D(2) dopamine receptor (Homo sapiens, UniProt P14416)", "T1 sequence (P14416 whole entry)": "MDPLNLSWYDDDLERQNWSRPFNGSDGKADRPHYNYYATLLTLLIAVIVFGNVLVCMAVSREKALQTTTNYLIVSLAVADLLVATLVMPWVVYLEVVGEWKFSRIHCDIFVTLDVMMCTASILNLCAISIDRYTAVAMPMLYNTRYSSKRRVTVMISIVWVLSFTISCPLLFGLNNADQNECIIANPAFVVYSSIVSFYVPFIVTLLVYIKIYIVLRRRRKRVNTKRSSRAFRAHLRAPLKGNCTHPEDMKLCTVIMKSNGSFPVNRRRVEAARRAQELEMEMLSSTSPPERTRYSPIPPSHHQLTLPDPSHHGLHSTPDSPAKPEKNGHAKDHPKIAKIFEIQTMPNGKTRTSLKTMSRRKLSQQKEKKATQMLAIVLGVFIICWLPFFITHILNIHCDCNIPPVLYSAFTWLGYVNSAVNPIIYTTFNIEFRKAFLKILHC", "experiment": "Compound is evaluated for binding affinity towards Dopamine receptor D2 using [3H]spiperone in CHO cells at 10 uM", "format": "cell-based"}, "[2]": {"biological_target": "D(3) dopamine receptor (Homo sapiens, UniProt P35462)", "sequence (P35462 whole entry)": "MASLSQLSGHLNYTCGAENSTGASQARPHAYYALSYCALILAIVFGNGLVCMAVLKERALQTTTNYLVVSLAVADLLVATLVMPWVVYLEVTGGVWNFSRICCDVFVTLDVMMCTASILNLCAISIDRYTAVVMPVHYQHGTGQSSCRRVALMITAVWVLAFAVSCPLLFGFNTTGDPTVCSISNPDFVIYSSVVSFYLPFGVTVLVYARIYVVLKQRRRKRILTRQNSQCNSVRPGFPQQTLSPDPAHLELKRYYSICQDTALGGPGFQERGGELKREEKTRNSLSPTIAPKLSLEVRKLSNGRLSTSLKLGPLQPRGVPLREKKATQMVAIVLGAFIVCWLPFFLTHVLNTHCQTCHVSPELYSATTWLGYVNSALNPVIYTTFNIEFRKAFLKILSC", "experiment": "Compound is evaluated for binding affinity towards recombinant human Dopamine receptor D3 using [3H]spiperone in CHO cells", "format": "cell-based", "outline": "(§1)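 Contract radioligand competition binding. Sources: 5-HT1 and 5-HT1A in rat brain cortex; 5-HT2 and σ2 in rat brain; σ in guinea pig brain; D2, rhD2 and rhD3 in CHO cells with [³H]spiperone; H1 in guinea pig lung with [³H]pyrilamine. Inhibition constants reported; no constant given where inhibition at 10 µM was below 50%.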"}, "[3]": {"system": "Sigma 2 receptor", "experiment": "Binding affinity towards Sigma 2 receptor using [3H]ifenprodil in rat brain at 10 uM", "format": "tissue-based", "outline": "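Radioligand competition binding was done by an outside contract lab (Pan Lab). Inhibition constants (Ki) were derived from displacement of the stated tritiated ligand. Each compound was tested at 10 µM. Where inhibition at that concentration stayed below 50%, no Ki was reported.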"}, "[4]": {"biological_target": "T2, Alpha-2B adrenergic receptor (Homo sapiens, UniProt P18089)", "T2 sequence (P18089 whole entry)": "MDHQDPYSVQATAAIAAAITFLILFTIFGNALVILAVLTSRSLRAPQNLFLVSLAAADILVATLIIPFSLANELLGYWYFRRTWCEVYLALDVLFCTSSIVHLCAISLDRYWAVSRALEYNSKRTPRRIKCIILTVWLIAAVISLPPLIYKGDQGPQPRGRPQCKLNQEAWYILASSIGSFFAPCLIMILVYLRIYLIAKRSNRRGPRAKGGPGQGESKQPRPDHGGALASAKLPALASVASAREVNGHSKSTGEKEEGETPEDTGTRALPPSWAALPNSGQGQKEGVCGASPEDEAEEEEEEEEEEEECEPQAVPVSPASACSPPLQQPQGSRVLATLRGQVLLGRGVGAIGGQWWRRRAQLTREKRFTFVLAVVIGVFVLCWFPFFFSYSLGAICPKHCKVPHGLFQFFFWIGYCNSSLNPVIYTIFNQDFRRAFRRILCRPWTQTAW", "experiment": "Compound is evaluated for binding affinity towards Alpha-2B adrenergic receptor using [3H]yohimbine"}, "[5]": {"biological_target": "T3, Adrenergic receptor alpha-1 (Rattus norvegicus, UniProt P15823+P23944+P43140)", "T3 sequence (P15823 whole entry)": "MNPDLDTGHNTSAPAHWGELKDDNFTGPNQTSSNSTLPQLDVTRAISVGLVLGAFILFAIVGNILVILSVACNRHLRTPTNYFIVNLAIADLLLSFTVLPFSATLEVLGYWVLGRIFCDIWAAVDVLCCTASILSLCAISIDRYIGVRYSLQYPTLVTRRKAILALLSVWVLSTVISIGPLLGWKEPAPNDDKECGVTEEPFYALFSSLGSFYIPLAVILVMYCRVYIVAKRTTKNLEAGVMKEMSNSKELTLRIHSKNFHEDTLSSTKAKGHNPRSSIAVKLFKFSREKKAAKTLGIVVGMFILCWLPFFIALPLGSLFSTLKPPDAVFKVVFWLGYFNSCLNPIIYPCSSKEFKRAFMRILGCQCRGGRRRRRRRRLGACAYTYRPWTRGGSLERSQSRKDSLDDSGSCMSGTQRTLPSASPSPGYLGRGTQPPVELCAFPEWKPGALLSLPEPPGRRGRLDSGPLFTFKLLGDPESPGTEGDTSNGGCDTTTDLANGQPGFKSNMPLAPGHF", "T3 sequence (P23944 whole entry)": "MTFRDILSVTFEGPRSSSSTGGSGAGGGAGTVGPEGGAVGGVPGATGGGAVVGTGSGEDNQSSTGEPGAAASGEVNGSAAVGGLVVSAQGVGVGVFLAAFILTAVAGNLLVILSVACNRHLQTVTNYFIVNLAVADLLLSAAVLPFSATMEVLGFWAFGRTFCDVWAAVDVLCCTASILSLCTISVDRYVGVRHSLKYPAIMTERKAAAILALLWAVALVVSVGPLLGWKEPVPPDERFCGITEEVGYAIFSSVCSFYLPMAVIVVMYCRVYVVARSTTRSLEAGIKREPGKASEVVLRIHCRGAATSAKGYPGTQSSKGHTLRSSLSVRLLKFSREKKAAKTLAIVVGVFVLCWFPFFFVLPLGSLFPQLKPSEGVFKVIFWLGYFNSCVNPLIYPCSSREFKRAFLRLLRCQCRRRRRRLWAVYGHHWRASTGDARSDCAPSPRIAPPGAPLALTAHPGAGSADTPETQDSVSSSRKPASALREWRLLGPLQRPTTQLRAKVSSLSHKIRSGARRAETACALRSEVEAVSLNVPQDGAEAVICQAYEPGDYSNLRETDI", "T3 sequence (P43140 whole entry)": "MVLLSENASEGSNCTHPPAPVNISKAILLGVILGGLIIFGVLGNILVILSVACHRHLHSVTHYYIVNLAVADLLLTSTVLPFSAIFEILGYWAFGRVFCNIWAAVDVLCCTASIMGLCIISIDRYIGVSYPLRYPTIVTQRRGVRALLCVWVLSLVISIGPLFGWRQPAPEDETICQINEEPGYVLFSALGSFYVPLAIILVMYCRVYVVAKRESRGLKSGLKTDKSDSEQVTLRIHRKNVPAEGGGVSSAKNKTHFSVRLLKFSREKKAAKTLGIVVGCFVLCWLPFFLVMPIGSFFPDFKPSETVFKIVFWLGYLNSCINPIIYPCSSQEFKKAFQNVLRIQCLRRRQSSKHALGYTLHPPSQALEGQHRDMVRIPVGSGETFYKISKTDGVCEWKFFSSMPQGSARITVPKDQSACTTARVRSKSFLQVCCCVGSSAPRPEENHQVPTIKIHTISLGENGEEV", "experiment": "Binding affinity towards Alpha-1 adrenergic receptor measured by displacement of [3H]prazosin from rat brain cortex membranes", "format": "cell membranes, Membrane", "outline": "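Triplicate competition binding against 0.2-0.25 nM [³H]prazosin in Tris buffer pH 7.4, 30 min at room temperature. Competitor range 0.1-200 nM. Nonspecific binding defined with 10 µM phentolamine. Reaction stopped by GF/B filtration with two cold Tris washes. Membrane protein 300-400 µg per assay. Ki calculated from the data; mean ± SEM of 3-6 experiments.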"}, "[6]": {"biological_target": "5-hydroxytryptamine receptor 1A (Rattus norvegicus) (UniProt P19327)", "sequence (P19327 whole entry)": "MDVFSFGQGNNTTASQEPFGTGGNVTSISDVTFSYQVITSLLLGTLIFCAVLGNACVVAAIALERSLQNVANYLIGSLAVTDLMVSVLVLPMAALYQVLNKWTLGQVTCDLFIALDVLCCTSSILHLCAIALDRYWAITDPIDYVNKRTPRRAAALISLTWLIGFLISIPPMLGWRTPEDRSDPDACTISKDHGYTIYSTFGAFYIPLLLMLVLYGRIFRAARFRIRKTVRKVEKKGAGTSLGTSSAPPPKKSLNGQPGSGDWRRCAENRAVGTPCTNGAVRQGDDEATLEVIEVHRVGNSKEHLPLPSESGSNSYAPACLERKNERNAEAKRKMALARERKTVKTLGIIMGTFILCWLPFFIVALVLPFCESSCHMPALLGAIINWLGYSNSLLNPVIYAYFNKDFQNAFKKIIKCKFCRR", "experiment": "Compound is evaluated for binding affinity towards 5-hydroxytryptamine 1A receptor using [3H]-8-OH- -DPAT in rat brain cortex at 10 uM", "format": "tissue-based", "outline": "(§2)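 Single-concentration screen at 10 µM in contract radioligand binding assays. Records whether inhibition of specific radioligand binding stayed below 50%.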"}, "[7]": {"biological_target": "T1, D(2) dopamine receptor", "experiment": "Compound is evaluated for binding affinity towards Dopamine receptor D2 using [3H]-spiperone in CHO cells at 10 uM", "format": "cell-based"}, "[8]": {"biological_target": "Sigma 2 receptor", "experiment": "Binding affinity towards Sigma 2 receptor using [3H]ifenprodil in rat brain", "format": "tissue-based", "outline": "as §1"}, "[9]": {"biological_target": "Serotonin 1 (5-HT1) receptor (Rattus norvegicus, UniProt P28564+P30940+P19327+P28565)", "experiment": "Compound is evaluated for binding affinity towards 5-hydroxytryptamine 1 receptor using [3H]5-HT in rat brain cortex at 10 uM", "format": "tissue-based", "outline": "as §2"}, "[10]": {"biological_target": "Alpha-2A adrenergic receptor (Homo sapiens) (UniProt P08913)", "sequence (P08913 whole entry)": "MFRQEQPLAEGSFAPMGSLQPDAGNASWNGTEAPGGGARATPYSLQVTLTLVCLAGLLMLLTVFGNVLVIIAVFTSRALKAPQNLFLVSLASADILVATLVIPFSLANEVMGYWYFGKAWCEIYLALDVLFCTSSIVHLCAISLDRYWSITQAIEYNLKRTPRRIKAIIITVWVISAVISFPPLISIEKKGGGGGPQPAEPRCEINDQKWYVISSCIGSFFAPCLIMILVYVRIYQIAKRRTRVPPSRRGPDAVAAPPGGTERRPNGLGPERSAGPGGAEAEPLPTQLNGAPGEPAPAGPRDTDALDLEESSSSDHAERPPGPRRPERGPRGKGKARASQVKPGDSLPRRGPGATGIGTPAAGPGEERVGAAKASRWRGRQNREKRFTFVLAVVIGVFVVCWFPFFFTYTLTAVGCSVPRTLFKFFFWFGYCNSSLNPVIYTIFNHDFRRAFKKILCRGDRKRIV", "experiment": "Compound is evaluated for binding affinity towards Alpha-2A adrenergic receptor using [3H]MK912 at 10 uM"}},
  "data": [
    {"compound": "COc1ccccc1N1CCN(CC2CN3C(=O)Nc4ccccc4C3=N2)CC1", "note": "(centres undefined)", "values": [
      {"measurement": "inhibition", "setting": "[1]", "value": "< 50", "unit": "%"},
      {"measurement": "Ki", "setting": "[2]", "value": 2200, "unit": "nM"},
      {"measurement": "inhibition", "setting": "[3]", "value": "< 50", "unit": "%"},
      {"measurement": "Ki", "setting": "[4]", "value": 253, "unit": "nM"}
    ]},
    {"compound": "COc1ccccc1N1CCN(C[C@H]2CN=C3c4ccccc4N=C(SC)N32)CC1", "values": [
      {"measurement": "Ki", "setting": "[4]", "value": 376, "unit": "nM"}
    ]},
    {"compound": "COc1ccccc1N1CCN(Cc2cnc3c4ccccc4nc(O)n23)CC1", "values": [
      {"measurement": "Ki", "setting": "[5]", "value": 5.06, "unit": "nM"},
      {"measurement": "inhibition", "setting": "[1]", "value": "< 50", "unit": "%"},
      {"measurement": "inhibition", "setting": "[3]", "value": "< 50", "unit": "%"}
    ]},
    {"compound": "Oc1nc2ccccc2c2ncc(CN3CCN(c4ccccc4Cl)CC3)n12", "values": [
      {"measurement": "inhibition", "setting": "[6]", "value": "< 50", "unit": "%"},
      {"measurement": "inhibition", "setting": "[7]", "value": "< 50", "unit": "%"},
      {"measurement": "Ki", "setting": "[8]", "value": 3050, "unit": "nM"}
    ]},
    {"compound": "COc1ccccc1N1CCN(CC2CN=C3c4ccccc4N=C(SC)N32)CC1", "note": "(centres undefined)", "values": [
      {"measurement": "Ki", "setting": "[9]", "value": 1839, "unit": "nM"}
    ]},
    {"compound": "COc1ccccc1N1CCN(C[C@@H]2CN=C3c4ccccc4NC(=O)N32)CC1", "values": [
      {"measurement": "Ki", "setting": "[4]", "value": 9300, "unit": "nM"},
      {"measurement": "inhibition", "setting": "[10]", "value": "< 50", "unit": "%"}
    ]},
    {"compound": "COc1ccccc1N1CCN(Cc2cn3c(O)nc4ccccc4c3n2)CC1", "values": [
      {"measurement": "inhibition", "setting": "[6]", "value": "< 50", "unit": "%"},
      {"measurement": "Ki", "setting": "[5]", "value": 6.53, "unit": "nM"},
      {"measurement": "inhibition", "setting": "[1]", "value": "< 50", "unit": "%"},
      {"measurement": "Ki", "setting": "[8]", "value": 4880, "unit": "nM"}
    ]},
    {"compound": "COc1ccccc1N1CCN(C[C@H]2CN=C3c4ccccc4NC(=O)N32)CC1", "values": [
      {"measurement": "Ki", "setting": "[4]", "value": 116, "unit": "nM"}
    ]}
  ]
}
